Experimental data: paper PMC6054836 (Molecular Vision, 2018)
Like-named read-outs stand apart in the source and are kept apart here.

Tests used:
PKCβ1 = PKCβ1 (Homo sapiens, UniProt P05771); assay: In vitro PKC inhibition assay; type: biochemical; settings: read-out: IC50 PKCβ1; purified human recombinant PKCβ1, 30 min, room temperature
Outline: (§1)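 Purified human recombinant PKC isoforms incubated at room temperature with ATP and isoform-specific substrates (25 to 400 nM) plus increasing concentrations of test compound (C8–C18 alkyl benzyl quaternary ammonium class). TR-FRET detection (LANCE or HTRF). Percent inhibition of control activity; IC50 and Hill coefficient from nonlinear Hill-equation fits of mean replicate values.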

PKCβ2 = PKCβ2 (Homo sapiens, UniProt P05771); assay: In vitro PKC inhibition assay; type: biochemical; settings: read-out: IC50 PKCβ2; purified human recombinant PKCβ2, 15 min, room temperature
PKCβ2, sequence (P05771 1-673 isoform P05771-2): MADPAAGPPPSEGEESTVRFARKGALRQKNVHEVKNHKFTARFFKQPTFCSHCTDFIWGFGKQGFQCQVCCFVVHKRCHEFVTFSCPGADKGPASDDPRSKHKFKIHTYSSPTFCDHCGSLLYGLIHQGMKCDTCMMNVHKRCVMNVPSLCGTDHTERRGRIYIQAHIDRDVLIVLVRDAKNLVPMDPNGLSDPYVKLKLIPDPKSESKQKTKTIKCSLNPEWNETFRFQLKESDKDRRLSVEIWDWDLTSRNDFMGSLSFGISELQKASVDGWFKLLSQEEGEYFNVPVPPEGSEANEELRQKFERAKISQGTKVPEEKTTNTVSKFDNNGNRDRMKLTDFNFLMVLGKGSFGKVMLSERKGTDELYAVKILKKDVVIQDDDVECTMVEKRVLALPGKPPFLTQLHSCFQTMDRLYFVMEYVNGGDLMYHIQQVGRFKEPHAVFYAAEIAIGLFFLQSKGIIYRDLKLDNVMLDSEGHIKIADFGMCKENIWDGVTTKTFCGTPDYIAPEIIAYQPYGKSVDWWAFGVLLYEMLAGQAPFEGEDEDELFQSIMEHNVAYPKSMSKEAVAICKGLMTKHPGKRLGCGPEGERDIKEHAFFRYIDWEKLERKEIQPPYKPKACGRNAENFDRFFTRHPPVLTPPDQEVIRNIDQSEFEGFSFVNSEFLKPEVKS
Outline: as §1

PKCα = PKCα (Homo sapiens, UniProt P17252); assay: In vitro PKC inhibition assay; type: biochemical; settings: read-out: IC50 PKCα; purified human recombinant PKCα, 15 min, room temperature
Outline: as §1

PKCδ = PKCδ (Homo sapiens, UniProt Q05655); assay: In vitro PKC inhibition assay; type: biochemical; settings: read-out: IC50 PKCδ; purified human recombinant PKCδ, 30 min, room temperature
PKCδ, sequence (Q05655 whole entry): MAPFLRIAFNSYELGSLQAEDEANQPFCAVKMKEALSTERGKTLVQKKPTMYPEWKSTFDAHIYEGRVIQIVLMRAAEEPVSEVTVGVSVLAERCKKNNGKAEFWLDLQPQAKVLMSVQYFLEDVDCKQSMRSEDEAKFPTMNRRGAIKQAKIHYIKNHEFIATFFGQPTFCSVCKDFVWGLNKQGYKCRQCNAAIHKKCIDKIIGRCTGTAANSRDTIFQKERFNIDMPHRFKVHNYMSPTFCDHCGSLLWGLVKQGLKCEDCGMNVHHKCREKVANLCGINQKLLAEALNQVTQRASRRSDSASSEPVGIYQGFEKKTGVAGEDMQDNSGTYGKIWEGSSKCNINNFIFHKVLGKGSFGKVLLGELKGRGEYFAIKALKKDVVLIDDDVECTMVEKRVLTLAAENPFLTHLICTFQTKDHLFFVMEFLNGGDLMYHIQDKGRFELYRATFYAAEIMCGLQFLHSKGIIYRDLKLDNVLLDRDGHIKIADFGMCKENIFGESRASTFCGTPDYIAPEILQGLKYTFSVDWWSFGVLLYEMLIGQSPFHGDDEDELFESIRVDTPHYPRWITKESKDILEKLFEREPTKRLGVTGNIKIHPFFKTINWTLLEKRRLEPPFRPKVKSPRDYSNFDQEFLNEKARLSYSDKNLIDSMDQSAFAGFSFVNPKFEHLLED
Outline: as §1

PBMCs (LPS) = assay: Marker secretion inhibition in LPS-stimulated PBMCs; type: cell-based; settings: Homo sapiens, PBMC
Outline: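 PBMCs were Ficoll-isolated from one donor's blood and cultured in RPMI 1640 with 10% heat-inactivated FBS, 2 mM glutamine and pen/strep at 37 °C, 5% CO2. Test compound was given in a 30-min preincubation, then in fresh medium with LPS for 24 h. IL-6, IL-8 and IL-12 in supernatant were measured by flow-cytometric bead array. Results are % inhibition versus stimulated cells, mean ± SEM of triplicates.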

PKCβ1, sequence (P05771 whole entry, canonical isoform): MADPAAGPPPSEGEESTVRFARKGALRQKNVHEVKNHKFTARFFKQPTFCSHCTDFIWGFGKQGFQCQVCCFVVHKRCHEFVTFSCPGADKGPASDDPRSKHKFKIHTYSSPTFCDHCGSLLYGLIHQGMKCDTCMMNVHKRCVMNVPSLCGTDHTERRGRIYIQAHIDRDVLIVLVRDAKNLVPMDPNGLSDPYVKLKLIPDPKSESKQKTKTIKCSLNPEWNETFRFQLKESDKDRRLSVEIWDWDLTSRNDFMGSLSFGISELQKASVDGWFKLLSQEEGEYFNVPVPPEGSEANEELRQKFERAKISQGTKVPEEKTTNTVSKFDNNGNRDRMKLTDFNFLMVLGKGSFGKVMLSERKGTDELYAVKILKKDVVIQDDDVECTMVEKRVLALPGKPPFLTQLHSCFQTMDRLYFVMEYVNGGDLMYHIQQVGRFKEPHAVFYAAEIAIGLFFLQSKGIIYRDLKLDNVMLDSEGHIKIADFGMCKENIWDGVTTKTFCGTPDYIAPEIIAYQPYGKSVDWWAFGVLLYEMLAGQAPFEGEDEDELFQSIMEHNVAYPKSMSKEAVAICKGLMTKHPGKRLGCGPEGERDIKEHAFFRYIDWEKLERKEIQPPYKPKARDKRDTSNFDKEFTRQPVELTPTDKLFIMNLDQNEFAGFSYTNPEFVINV

Row | Compound | IC50 (PKCβ1) [µM] | IC50 (PKCβ2) [µM] | IC50 (PKCα) [µM] | IC50 (PKCδ) [µM] | inhibition at 0.1 µM (PBMCs (LPS); read-out: % of marker secretion inhibition, IL6) [%] | inhibition at 0.1 µM (PBMCs (LPS); read-out: % of marker secretion inhibition, IL8) [%] | inhibition at 0.1 µM (PBMCs (LPS); read-out: % of marker secretion inhibition, IL12) [%] | inhibition at 0.1 µM (PBMCs (LPS); read-out: % of marker secretion inhibition, TNFα) [%]
1 | CCCCCCCC[N+](C)(C)Cc1ccccc1 [C8] | > 101 | > 101 | > 141 |  |  |  |  | 
2 | CCCCCCCCCC[N+](C)(C)Cc1ccccc1 [C10] | > 101 | > 101 | > 128 | > 128 |  |  |  | 
3 | CCCCCCCCCCCC[N+](C)(C)Cc1ccccc1 [C12] | 58.8 | 58.8 | 22.6 | > 118 |  |  |  | 
4 | CCCCCCCCCCCCCCCC[N+](C)(C)Cc1ccccc1 [C16 (CKC), cetalkonium chloride] | > 101 | > 101 |  |  |  |  |  | 
5 | C[C@@H]1C[C@H]2[C@@H]3CCC4=CC(=O)C=C[C@]4(C)[C@@]3(F)[C@@H](O)C[C@]2(C)[C@@]1(O)C(=O)CO [DXM, dexamethasone] |  |  |  |  | 72 ± 1 | 68 ± 2 | 97 ± 1 | 85 ± 1

Second part, led by results:

Row | IC50 (PKCβ1) [µM] | IC50 (PKCβ2) [µM] | IC50 (PKCα) [µM] | IC50 (PKCδ) [µM] | Compound | inhibition at 0.1 µM (PBMCs (LPS); read-out: % of marker secretion inhibition, IL6) [%] | inhibition at 0.1 µM (PBMCs (LPS); read-out: % of marker secretion inhibition, IL8) [%] | inhibition at 0.1 µM (PBMCs (LPS); read-out: % of marker secretion inhibition, IL12) [%] | inhibition at 0.1 µM (PBMCs (LPS); read-out: % of marker secretion inhibition, TNFα) [%]
6 | 10.1 | 14.1 | 5.4 | > 109 | CCCCCCCCCCCCCC[N+](C)(C)Cc1ccccc1 [C14] |  |  |  | 
7 | 74.6 | 39.3 | 11.7 |  | CCCCCCCCCCCCCCCCCC[N+](C)(C)Cc1ccccc1 [C18] |  |  |  | 
